Measurements pooled from the literature.
Each line is one published result; the experiments were not run side by side.

SMILES	matrix	tested at	time	pH	Papp [×10⁻⁶ cm/s]
c1ccc(-c2cccc(Nc3nccc(NC4CCCCC4)n3)c2)nc1	PAMPA	50 nM	30 min	–	1530
N=c1c2c(-c3ccccc3)cn(Cc3ccccc3)c2ncn1Cc1ccco1	PAMPA	50 µM	30 min	–	1740
CO[C@H]1CNC[C@@H](OCC2CCC(F)(F)CC2)[C@@H]1Nc1ncc(-c2cncc(C)c2)c2cc(C)c(=O)[nH]c12	PAMPA	–	–	pH 7.4	19
CN1CC(=O)O[C@H](Cc2ccccc2)C(=O)NCC(=O)N(C)CC(=O)O[C@H](Cc2ccccc2)C(=O)NCC1=O	PAMPA	–	–	–	15
COC(=O)c1cccc(-c2cccc(Nc3nccc(NC4CCCCC4)n3)c2)c1	PAMPA	50 nM	30 min	–	76.9
Cn1nccc1-c1nc(N2CCC(c3ccccn3)C2)c2ccccc2n1 (stereo not shown)	PAMPA	10 µM	3 h	pH 7.4	49.3
N=c1c2c(-c3ccccc3)c(-c3ccccc3)n(Cc3ccc(OC(F)(F)F)cc3)c2ncn1[C@H]1CC[C@@H](O)CC1	PAMPA	50 µM	30 min	–	1250
O=C(NCCN1CCCC1)c1cc(-c2ccc(CN3CCOCC3)cc2)nc2ccc(F)cc12	PAMPA	–	–	–	7.3
N=c1c2c(-c3ccccc3)c(-c3ccccc3)n(Cc3ccccc3)c2ncn1[C@H]1CC[C@H](O)CC1	PAMPA	50 µM	30 min	–	> 1000
Cc1cc(N)nc(C#CCCN(C)C)c1	PAMPA-BBB	200 µM	17 h	–	4.7
O=c1[nH]c2scc(-c3ccccc3)c2c(=O)n1O	PAMPA	10 µM	5 h	–	0.4
CC(C)(C)Nc1ccnc(Nc2cccc(-c3cccnc3)c2)n1	PAMPA	50 nM	30 min	–	1990
Cc1sc2c(=O)n(O)c(=O)[nH]c2c1C	PAMPA	10 µM	5 h	–	0.5
N=c1c2c(-c3ccccc3)cn(Cc3ccccc3)c2ncn1CCO	PAMPA	50 µM	30 min	–	1270
Oc1ccc(-c2nc(N3CCC(c4ccccn4)C3)c3ccccc3n2)cc1 (stereo not shown)	PAMPA	10 µM	3 h	pH 7.4	32.8
c1cncc(-c2cccc(Nc3nccc(NC4CCNCC4)n3)c2)c1	PAMPA	50 nM	30 min	–	8.2
c1ccc(-c2nc(N3CCC(c4ccccn4)C3)c3ccccc3n2)cc1 (stereo not shown)	PAMPA	10 µM	3 h	pH 7.4	42.4
CCN1CC(=O)NC(CC(C)C)C(=O)N(C)C(C)C(=O)NC(CC(C)C)C(=O)N2CCCC2C(=O)N(CC2CCCCC2)CC(=O)NC(CC(C)C)C(=O)N(C)C(C)C(=O)NC(Cc2ccccc2)C(=O)N2CCCC2C1=O (stereo not shown)	PAMPA	–	–	–	18
O=C(O)c1ccc2c(c1)nc(NCc1ccccc1)c1ncncc12	PAMPA	–	5 h	pH 7.4	2.79
N=c1c2c(-c3ccccc3)c(-c3ccccc3)n(Cc3ccc(S(N)(=O)=O)cc3)c2ncn1C1CCOCC1	PAMPA	50 µM	30 min	–	1
Cc1csc2c(=O)n(O)c(=O)[nH]c12	PAMPA	10 µM	5 h	–	0.1
Cc1cc(C)c2cc(C(=O)NC3CCCCCCC3)[nH]c2c1	PAMPA	–	16 h	–	0.18

SMILES	matrix	tested at	time	pH	Papp [×10⁻⁶ cm/s]
N#Cc1cccc(-c2nc(N3CCC(c4ccccn4)C3)c3ccccc3n2)c1 (stereo not shown)	PAMPA	10 µM	3 h	pH 7.4	36.9
O=c1[nH]c2sc(-c3ccc(F)cc3)cc2c(=O)n1O	PAMPA	10 µM	5 h	–	0.6
Cc1noc(C)c1-c1ccc2nc(-c3cnn(CC(C)(C)O)c3)nc(N3CCOC[C@@H]3c3ccccc3)c2c1	PAMPA	–	–	–	1180
c1cncc(-c2cccc(Nc3nccc(NC4CCOCC4)n3)c2)c1	PAMPA	50 nM	30 min	–	1840
COc1ccc(CCn2cnc3c(c(-c4ccccc4)c(-c4ccccc4)n3Cc3ccccc3)c2=N)cc1OC	PAMPA	50 µM	30 min	–	1200
Fc1cccc(F)c1-c1nc(N2CCC(c3ccccn3)C2)c2ccccc2n1 (stereo not shown)	PAMPA	10 µM	3 h	pH 7.4	35.5
CC(=O)CC(c1ccccc1)c1c(O)c2ccccc2oc1=O (stereo not shown)	PAMPA	10 µM	24 h	pH 7.4	1.5
O=c1[nH]c2cc(-c3ccc(Cl)cc3)ccc2c(=O)n1O	PAMPA	10 µM	5 h	–	1.7
c1ccc(-c2nc(N3CCOCC3)c3ccccc3n2)nc1	PAMPA	10 µM	3 h	pH 7.4	19.4
CC(C)NCC(O)COc1cccc2ccccc12 (stereo not shown)	PAMPA-BBB	0.5 µM	4 h	pH 7.4	4.82
CC(C)Nc1ccnc(Nc2cccc(C(C)(C)C)c2)n1	PAMPA	50 nM	30 min	–	1600
O=C(CCCN1CCC(O)(c2ccc(Cl)cc2)CC1)c1ccc(F)cc1	PAMPA-BBB	50 µM	16 h	pH 7.4	21.4
CCn1ccc2nc(-c3ccccn3)nc(N3CCC(c4ccccn4)C3)c21 (stereo not shown)	PAMPA	10 µM	3 h	pH 7.4	21
Cc1sc2[nH]c(=O)n(O)c(=O)c2c1C	PAMPA	10 µM	5 h	–	1
c1ccc(CN2CCN(c3nc(-c4ccccn4)nc4ccccc34)CC2)cc1	PAMPA	10 µM	3 h	pH 7.4	32.8
COC(=O)[C@H](C)Nc1ccnc(Nc2cccc(-c3cccnc3)c2)n1	PAMPA	50 nM	30 min	–	1910
CC[C@H](C)[C@@H]1NC(=O)[C@@H](Cc2ccccc2)OC(=O)CNC(=O)[C@H]([C@@H](C)CC)NC(=O)[C@@H](Cc2ccccc2)OC(=O)CNC1=O	PAMPA	–	–	–	47
CCCCNc1ccnc(Nc2cccc(-c3cccnc3)c2)n1	PAMPA	50 nM	30 min	–	1720
C[C@@H](NC(=O)[C@@H](CC(=O)N1CCC(N2CCCCC2)CC1)N1C(=O)[C@@H](N2C(=O)OC[C@@H]2c2ccccc2)[C@H]1/C=C/c1cccc(F)c1)c1ccccc1	PAMPA-BBB	25 µg/mL	18 h	pH 7.4	> 4
O=c1[nH]c2sc3c(c2c(=O)n1O)CCNC3	PAMPA	10 µM	5 h	–	0.07
Cn1c(=O)c2c(ncn2C)n(C)c1=O	PAMPA	200 µM	5 h	–	6.85
